Test results published in ChEMBL document CHEMBL2346641, “Discovery of disubstituted piperidines and homopiperidines as potent dual NK1 receptor antagonists-serotonin reuptake transporter inhibitors for the treatment of depression” (Bioorg Med Chem, 2013).
The source made the active and inactive calls.

What was measured:
[1] = Ratio of drug level in brain to serum in gerbil at 3 mg/kg, ip after 36 mins; assay type: ADME, organism-based; set-up: dose 3 mg/kg, route intraperitoneal; conditions: gerbillinae
Summary of the method: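 Gerbils given single IP dose in 100% PEG-400 (0.1–30 mg/kg); brain and serum sampled 36 min post-dose, matching the interval from dosing to end of forced swim test. Drug concentrations (nM) measured in each matrix and brain-to-serum ratio calculated; mean of n = 3 with SD.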

[2] = target: Histamine H1 receptor (Homo sapiens) (UniProt P35367); test: Inhibition of histamine H1 receptor (unknown origin) at 10 uM
Sequence of Histamine H1 receptor (Homo sapiens) (P35367 whole entry): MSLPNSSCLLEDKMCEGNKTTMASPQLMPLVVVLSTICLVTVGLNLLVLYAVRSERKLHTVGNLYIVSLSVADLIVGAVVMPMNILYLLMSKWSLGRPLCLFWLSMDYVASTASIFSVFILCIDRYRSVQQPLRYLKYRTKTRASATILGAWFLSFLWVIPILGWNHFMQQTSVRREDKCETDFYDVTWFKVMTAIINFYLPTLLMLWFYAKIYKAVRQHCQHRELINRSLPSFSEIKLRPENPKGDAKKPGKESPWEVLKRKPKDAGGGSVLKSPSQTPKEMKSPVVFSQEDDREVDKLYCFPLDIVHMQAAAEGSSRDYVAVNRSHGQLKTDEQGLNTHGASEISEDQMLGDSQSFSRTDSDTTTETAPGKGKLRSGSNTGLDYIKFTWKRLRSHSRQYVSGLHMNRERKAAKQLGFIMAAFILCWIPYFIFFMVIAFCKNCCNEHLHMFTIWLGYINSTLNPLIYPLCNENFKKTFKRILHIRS
Summary of the method: (§1)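 Screened at 10 µM in a commercial panel of over 70 receptors. Significance threshold set at ≥50% inhibition.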

[3] = system: Gerbillinae; test: Toxicity in gerbil assessed as behavioral change measuring spontaneous locomotor activity at 0.1 to 1 mg/kg, ip after 30 mins relative to vehicle-treated control; assay type: organism-based; set-up: dose 0.1-1 mg/kg, route intraperitoneal; conditions: in vivo, 0.5 h
[4] = Drug uptake in gerbil serum at 0.1 mg/kg, ip after 36 mins; assay type: ADME, organism-based; set-up: dose 0.1 mg/kg, route intraperitoneal; conditions: gerbillinae, read-out: Drug uptake
Summary of the method: (§2)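 Gerbils given IP doses as a solution in 100% PEG-400. Brain and serum sampled 36 min post-injection, covering the time from dosing to the end of the behavioral test. Values are means (n = 3) with SD.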

[5] = Drug uptake in gerbil serum at 30 mg/kg, ip after 36 mins; assay type: ADME, organism-based; set-up: dose 30 mg/kg, route intraperitoneal; conditions: gerbillinae, read-out: Drug uptake; summary of the method: as §2
[6] = target: T1, Substance-K receptor (Homo sapiens, UniProt P21452); test: Inhibition of NK2 receptor (unknown origin)
T1 sequence (P21452 whole entry): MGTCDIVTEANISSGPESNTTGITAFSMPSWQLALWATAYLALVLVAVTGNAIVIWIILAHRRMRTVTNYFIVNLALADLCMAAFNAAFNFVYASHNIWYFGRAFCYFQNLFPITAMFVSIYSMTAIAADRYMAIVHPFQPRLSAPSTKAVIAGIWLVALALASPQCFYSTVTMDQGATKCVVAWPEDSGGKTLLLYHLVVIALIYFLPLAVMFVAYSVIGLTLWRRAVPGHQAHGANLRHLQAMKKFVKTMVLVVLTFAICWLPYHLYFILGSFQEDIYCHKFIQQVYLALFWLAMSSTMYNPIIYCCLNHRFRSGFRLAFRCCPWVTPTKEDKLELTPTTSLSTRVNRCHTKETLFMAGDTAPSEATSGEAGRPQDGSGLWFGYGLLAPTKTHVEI

[7] = target: Histamine H2 receptor (Homo sapiens) (UniProt P25021); test: Inhibition of histamine H2 receptor (unknown origin) at 10 uM; summary of the method: as §1
Sequence of Histamine H2 receptor (Homo sapiens) (P25021 whole entry): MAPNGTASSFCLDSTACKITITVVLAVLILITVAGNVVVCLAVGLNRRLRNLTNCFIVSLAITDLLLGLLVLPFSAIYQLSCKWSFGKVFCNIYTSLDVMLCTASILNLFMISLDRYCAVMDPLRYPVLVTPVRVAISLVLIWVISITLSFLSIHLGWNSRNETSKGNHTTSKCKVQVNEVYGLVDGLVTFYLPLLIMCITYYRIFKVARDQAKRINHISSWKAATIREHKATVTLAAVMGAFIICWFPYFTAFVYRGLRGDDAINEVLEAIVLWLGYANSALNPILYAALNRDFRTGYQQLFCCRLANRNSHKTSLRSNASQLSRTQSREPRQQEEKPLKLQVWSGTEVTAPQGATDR

[8] = Drug uptake in gerbil brain at 3 mg/kg, ip after 36 mins; assay type: ADME, organism-based; set-up: dose 3 mg/kg, route intraperitoneal; conditions: gerbillinae, read-out: Drug uptake; summary of the method: as §2
[9] = target: T2, 5-hydroxytryptamine receptor 1A (Homo sapiens, UniProt P08908); test: Inhibition of 5HT1A receptor (unknown origin)
T2 sequence (P08908 whole entry): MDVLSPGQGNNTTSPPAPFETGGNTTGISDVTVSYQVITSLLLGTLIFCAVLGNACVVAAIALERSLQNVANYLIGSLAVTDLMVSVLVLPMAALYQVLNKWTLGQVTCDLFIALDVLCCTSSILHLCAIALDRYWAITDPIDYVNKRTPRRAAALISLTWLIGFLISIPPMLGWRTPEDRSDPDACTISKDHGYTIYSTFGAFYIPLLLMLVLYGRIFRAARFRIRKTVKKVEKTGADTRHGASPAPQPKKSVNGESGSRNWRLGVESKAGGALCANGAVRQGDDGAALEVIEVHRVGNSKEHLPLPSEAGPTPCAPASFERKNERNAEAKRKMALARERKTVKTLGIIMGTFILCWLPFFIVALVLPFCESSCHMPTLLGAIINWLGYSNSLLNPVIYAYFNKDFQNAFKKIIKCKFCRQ

[10] = target: Sodium-dependent dopamine transporter (Homo sapiens, UniProt Q01959); test: Inhibition of DAT (unknown origin) at 10 uM; summary of the method: as §1
Sequence of Sodium-dependent dopamine transporter (Q01959 whole entry): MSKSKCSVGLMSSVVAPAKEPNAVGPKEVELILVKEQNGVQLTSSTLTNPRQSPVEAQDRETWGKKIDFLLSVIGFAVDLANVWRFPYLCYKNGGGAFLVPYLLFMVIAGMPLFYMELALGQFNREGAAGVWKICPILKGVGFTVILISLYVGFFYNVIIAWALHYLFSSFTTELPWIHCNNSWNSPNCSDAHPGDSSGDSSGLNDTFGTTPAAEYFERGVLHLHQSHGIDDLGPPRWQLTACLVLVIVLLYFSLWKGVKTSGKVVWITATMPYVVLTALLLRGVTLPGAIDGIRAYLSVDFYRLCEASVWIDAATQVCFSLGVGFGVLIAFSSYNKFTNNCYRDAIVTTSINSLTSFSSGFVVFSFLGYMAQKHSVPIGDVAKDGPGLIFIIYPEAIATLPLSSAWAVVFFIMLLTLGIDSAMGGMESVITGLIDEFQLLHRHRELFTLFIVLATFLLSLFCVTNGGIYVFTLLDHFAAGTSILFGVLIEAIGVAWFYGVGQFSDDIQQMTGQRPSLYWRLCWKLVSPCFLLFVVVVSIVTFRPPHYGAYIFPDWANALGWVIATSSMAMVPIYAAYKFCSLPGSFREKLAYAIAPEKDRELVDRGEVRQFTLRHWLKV

Kp at 0.6 h [1]: 4.2
inhibition [2]: Active
concentration at 0.6 h [4]: 3.6 nM
concentration at 0.6 h [5]: 2300 nM
IC50 [6]: > 1 µM
inhibition [7]: Active
concentration at 0.6 h [8]: 880 nM
IC50 [9]: > 1 µM
inhibition [10]: Active
SMILES: FC(F)(F)c1cc(COCC2(c3ccccc3)CCNCC2)cc(C(F)(F)F)c1
Activity [3]: Non-toxic
